Active and inactive are the calls of the source. No cut-off for these calls is given here.
Legend:
[1] = system: Oocyte; assay: Potentiation of Wistar rat AMPA receptor expressed in Xenopus laevis oocytes assessed as 2-fold increase in amplitude of (S)-AMPA-induced current by two electrode voltage-clamp method; format: cell-based
How it was run: (§1)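 Xenopus oocytes were injected with rat cortex poly(A+) mRNA (1 mg/mL) and kept 3–4 days at 18 °C in Barth's solution before voltage-clamp recording. (S)-AMPA alone was applied until two similar inward currents were obtained; their mean was set as 100%. Drug was bath-applied at successive increasing concentrations every 5 min 45 s, on 2–3 oocytes. EC2X and EC5X were interpolated as twofold and fivefold current increases; EC50 was taken at half-maximal potentiation.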

[2] = system: Oocyte; assay: Potentiation of Wistar rat AMPA receptor expressed in Xenopus laevis oocytes assessed as increase in amplitude of (S)-[…] current by two electrode voltage-clamp method relative to AMPA; format: cell-based; set-up: concentration or dose not given beside the values; how it was run: as §1
[3] = system: Oocyte; assay: Potentiation of Wistar rat AMPA receptor expressed in Xenopus laevis oocytes assessed as 5-fold increase in amplitude of (S)-AMPA-induced current by two electrode voltage-clamp method; format: cell-based; how it was run: as §1
[4] = Lipophilicity, log P by shake flask method; format: physicochemical; conditions: octanol/water
How it was run: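 Partition coefficient was measured between 1-octanol and phosphate buffer, pH 7.40, by shake-flask, using 1×10^-4 M stock drug solutions in octanol or buffer. Drug concentration after partition was measured by UV spectrophotometry at maximum absorbance.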

[5] = system: Rattus norvegicus; assay: Cognitive enhancing effect in Wistar rat assessed as improvement in juvenile recognition behavior at 0.3 mg/kp, ip; format: functional, organism-based
How it was run: (§2)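 Adult rats were housed individually for 2 days before testing. After 5-min habituation in the home cage, a 21-day juvenile was introduced for a 5-min session and investigation time T1 was recorded on video. Dosing was i.p. 1 min after that session. The same juvenile was reintroduced 120 min later for 5 min (T2). T2–T1 was analysed by one-way ANOVA; n = 8.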

[6] = system: Rattus norvegicus; assay: Cognitive enhancing effect in Wistar rat at 3 mg/kp, ip after 1 hr by one-trial object recognition test; format: functional, organism-based
How it was run: (§3)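 Adult rats had three 3-min sessions 24 h apart. Two similar objects were presented in session 2. In the last session one object was replaced by a new one. Compound or vehicle was given i.p. 1 h before each session at 0.3, 1, 3 or 10 mg/kg. The read-out was the discrimination index (new − familiar exploration / total exploration) in the last session.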

[7] = system: Rattus norvegicus; assay: Cognitive enhancing effect in Wistar rat assessed as improvement in juvenile recognition behavior at 100 mg/kp, po; format: functional, organism-based
[8] = system: Rattus norvegicus; assay: Cognitive enhancing effect in Wistar rat assessed as improvement in juvenile recognition behavior at 1 mg/kp, ip; format: functional, organism-based; how it was run: as §2
[9] = species on record: Rattus norvegicus; assay: Cognitive enhancing effect in Wistar rat after 1 hr by one-trial object recognition test; format: functional, organism-based; how it was run: as §3
[10] = system: Rattus norvegicus; assay: Toxicity in Wistar rat at 100 mg/kp, po; format: organism-based; conditions: in vivo
[11] = system: Rattus norvegicus; assay: Cognitive enhancing effect in Wistar rat assessed as improvement in juvenile recognition behavior at 3 mg/kp, ip; format: functional, organism-based; how it was run: as §2
[12] = system: Rattus norvegicus; assay: Cognitive enhancing effect in Wistar rat at 10 mg/kp, ip after 1 hr by one-trial object recognition test; format: functional, organism-based; how it was run: as §3
[13] = system: Rattus norvegicus; assay: Cognitive enhancing effect in Wistar rat at 100 mg/kp, po after 1 hr by one-trial object recognition test; format: functional, organism-based

| EC [1] [µM] | Activity [2] [%] | EC [3] [µM] | SMILES | also measured |
| --- | --- | --- | --- | --- |
| 123 | > 422 | 300 | CCN1CNS(=O)(=O)c2cc(F)cnc21 |  |
| 86 |  | > 300 | CCN1CN(C)S(=O)(=O)c2ncc(C)cc21 |  |
| > 100 |  |  | CN1CNS(=O)(=O)c2cc(F)cnc21 |  |
| 25 | > 1300 | 95 | CCN1CNS(=O)(=O)c2cc(C)ccc21 |  |
| 38 |  | 96 | CCN1CN(C)S(=O)(=O)c2ncccc21 |  |
| 21 |  | 81 | CN1CNS(=O)(=O)c2cc(Cl)cnc21 |  |
| 110 |  | 335 | CCN1CN(C)S(=O)(=O)c2cc(Cl)cnc21 |  |
| > 1000 |  | > 1000 | CCN1CNS(=O)(=O)c2cc(C)cnc21 |  |
| 116 |  | > 300 | CCN1CNS(=O)(=O)c2ncc(C)cc21 | logP [4]: 0.41 |
| 20 | 1090 | 44 | CCN1CNS(=O)(=O)c2cc(Cl)cnc21 | Activity [5]: Active; Activity [6]: Active; Activity [7]: inactive; Activity [8]: Active; Activity [9]: Dose-dependent effect; Activity [10]: Non-toxic; Activity [11]: Active; Activity [12]: Active; Activity [13]: inactive |
| 160 |  | > 300 | CCN1CNS(=O)(=O)c2cc(Br)cnc21 |  |

More lines, now with the values behind:

| SMILES | EC [1] [µM] | Activity [2] [%] | EC [3] [µM] | also measured |
| --- | --- | --- | --- | --- |
| CCN1CNS(=O)(=O)c2ncccc21 |  |  |  | logP [4]: 0.12 |
| Cc1cnc2c(c1)N(C)CNS2(=O)=O | 146 |  | > 300 |  |
| CN1CNS(=O)(=O)c2ncccc21 | 21 |  | 51 |  |
| CN1CNS(=O)(=O)c2cccnc21 | 200 |  | 500 |  |
| CC1Nc2ccc(Cl)cc2S(=O)(=O)N1 (stereo not drawn) | 134 | > 700 | 509 |  |
| CCN1CNS(=O)(=O)c2cc(Br)ccc21 | 29 | > 1100 | 78 |  |
| NS(=O)(=O)c1cc2c(cc1Cl)NC(C1CC3C=CC1C3)NS2(=O)=O (stereo not drawn) | 1.6 | 844 | 9.8 |  |
| O=S1(=O)N[C@H]2CCCN2c2ccccc21 | 24.6 | 1260 | 78.2 |  |
